Reference: PMC7345411 (ACS Omega, 2020)
Values joined by “and” are separate entries in the source; they are usually repeats but may differ in a detail not shown here. Identical values can stand only once.

Experiments:
HCT116 tumor = assay: HCT116 xenograft tumor model in BALB/c nude mice; type: in vivo; conditions: dose 0.036 mmol/kg/d, daily injection for 21 days
Procedure, shortened: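 Nude mice given 5 × 10^5 viable HCT116 cells subcutaneously in the right flank. Daily injections into the left hypogastrium for 21 days. Test compound at 0.006, 0.012 or 0.018 mmol/kg/d. Comparators: 5-FU 0.036 mmol/kg/d and an uncrystallised 3:1 mix (5-FU 0.036 + NCM 0.012 mmol/kg/d), plus blank control. Mice euthanised; tumours weighed and examined by H&E (×100). TGI = (mean control weight − mean treated weight)/mean control weight.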

Hep G2 = assay: MTT cell proliferation inhibition assay; type: cell-based; conditions: Homo sapiens, HepG2, 72 h
Acute toxicity study = type: in vivo; conditions: for Nd (number of dead animals) / R (%) = Nd/Ni: Ni 10; for LD50: in vivo, acute toxicity
SMMC7721 = assay: MTT cell proliferation inhibition assay; type: cell-based; conditions: Homo sapiens, SMMC-7721, 72 h
HeLa = assay: MTT cell proliferation inhibition assay; type: cell-based; conditions: Homo sapiens, 72 h
HCT116 = assay: MTT cell proliferation inhibition assay; type: cell-based; conditions: Homo sapiens, HCT-116, 72 h
JEG3 = assay: MTT cell proliferation inhibition assay; type: cell-based; conditions: Homo sapiens, JEG-3, 72 h
[1] = Solubility in water by UV-visible spectrophotometry; type: physicochemical
[2] = Pharmacokinetics after oral administration in rats; type: in vivo, Sprague-Dawley rats; conditions: 0.06 mmol/kg
[3] = dose 122.2/0.86 (mg/kg)/(mmol/kg)
[4] = dose 133.4/1.03 (mg/kg)/(mmol/kg)
[5] = dose 158.5/1.22 (mg/kg)/(mmol/kg)
[6] = Sprague-Dawley, rat, plasma, po

Question: For `O=c1[nH]cc(F)c(=O)[nH]1` [5-FU, 5-Fluorouracil], which “TGI (tumor growth inhibition)” value (HCT116 tumor) is on record?
Answer: The value was 21.8%.

Question: And the “W̅ average tumor growth weight” value (HCT116 tumor)?
Answer: Its value is 0.65 ± 0.10 g.

Question: And the IC50 (Hep G2)?
Answer: Its IC50 is 3.86 µM.

Question: What about the “probit (P + 5)” value (Acute toxicity study; [3]) of the same molecule?
Answer: Its value is 3.720.

Question: And the “Nd (number of dead animals)” value (Acute toxicity study; [3])?
Answer: The value was 1.

Question: What about the “R (%) = Nd/Ni” value (Acute toxicity study; [3]) of the same molecule?
Answer: Its value is 10%.

Question: And the “probit (P + 5)” value (Acute toxicity study; [4])?
Answer: The value was 5.520.

Question: What about the “Nd (number of dead animals)” value (Acute toxicity study; [4]) of the same molecule?
Answer: The value was 7.

Question: And the “R (%) = Nd/Ni” value (Acute toxicity study; [4])?
Answer: The value was 70%.

Question: And the “probit (P + 5)” value (Acute toxicity study; [5])?
Answer: The value was 6.28.

Question: What about the “Nd (number of dead animals)” value (Acute toxicity study; [5]) of the same molecule?
Answer: Its value is 9.

Question: What about the “R (%) = Nd/Ni” value (Acute toxicity study; [5]) of the same molecule?
Answer: Its value is 90%.

Question: And the LD50 (Acute toxicity study; LD50 95% confidence interval)?
Answer: The LD50 was 380 to 2630 µmol/kg.

Question: And the LD50 (Acute toxicity study; LD50 (median lethal dose))?
Answer: Its LD50 is 1000 µmol/kg.

Question: And the IC50 (SMMC7721)?
Answer: Its IC50 is 18.9 µM.

Question: And the IC50 (HeLa)?
Answer: The IC50 was 7.96 µM.

Question: What about the IC50 (HCT116) of the same molecule?
Answer: The IC50 was 0.0325 µM.

Question: What about the IC50 (JEG3) of the same molecule?
Answer: Its IC50 is 2.18 µM.

Question: And the solubility at 24 h [1]?
Answer: The solubility at 24 h was 10500 µg/mL and 80000 µM.

Question: And the AUC(0-inf) [2, 6]?
Answer: The AUC(0-inf) was 5.07 ± 0.104 µM·h.

Question: What about the AUC(0-t) [2, 6] of the same molecule?
Answer: Its AUC(0-t) is 4.93 ± 0.076 µM·h.

Question: And the CL/F [2, 6]?
Answer: Its CL/F is 197 mL/min/kg.

Question: And the Cmax [2, 6]?
Answer: The Cmax was 7.99 ± 0.375 µM.

Question: What about the Tmax [2, 6] of the same molecule?
Answer: The Tmax was 20 min.

Question: What about the half-life [2, 6] of the same molecule?
Answer: The half-life was 18.1 ± 3.72 min.

Question: What about the V1/F ([2]; oral, SD rats, n = 8) of the same molecule?
Answer: Its V1/F is 2.783 ± 0.915 L/kg.

Question: And the t1/2α ([2]; oral, SD rats, n = 8)?
Answer: Its t1/2α is 3.84 ± 0.78 min.
